The values that follow come from publication PMC5574666 (International Journal of Nanomedicine, 2017).

Where “and” joins values, the source holds several entries; their conditions need not be identical. Equal entries are not always repeated.

In data set [1] the test system is MCF-7 cells. The experiment in a line: Cellular uptake. It counts as cell-based, Human. The following applies: 6 and 24 h.
The test system of another data set is MCF-7/ADR cells. The experiment in a line: Cellular uptake. It is filed as cell-based, Human. The following applies: MCF-7/ADR cells compared with MCF-7 cells. The method, boiled down:
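MCF-7 and MCF-7/ADR cells were grown in DMEM with 10% FBS and 1% penicillin-streptomycin at 37°C and 5% CO2. They were seeded at 5×10^4 per well in 24-well plates and grown 24 h.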

The subject of data set [2] is MCF-7 cells. Description: Cytotoxicity MTT assay. It counts as cell-based, Human. The note with it: 0.1-10 μg·mL^−1, 48 hours. Background: Tetrazolium assays rely on reduction of a dye to a coloured formazan, in cell work by metabolically active cells.
The nature of data set [3]: In vivo pharmacokinetic study. The following applies: male Sprague-Dawley rats, 5 mg·kg^−1 DOX i.v., n=6.
A short description of data set [4]: Biodistribution of DOX in tumor-bearing mice. It is filed as in vivo. The note with it: BALB/c nude mice bearing MCF-7/ADR tumors, 5 mg·kg^−1 DOX i.v., 1, 6, 12, 24 hours.
The nature of the next data set: Maximum tolerated dose. It is filed as in vivo. The note with it: BALB/c mice; for Animal death: 2 weeks. The method, boiled down: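 Female BALB/c mice were randomized into three formulation groups. […] Body weight and survival were monitored daily for 2 weeks. MTD was taken as the highest dose causing neither death from systemic toxicity nor >15% body weight loss over the study.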

The next data set can be described thus: In vivo toxicity study. More on the design: species or system BALB/c nude mice. The method, boiled down: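 Male BALB/c nude mice bearing MCF-7/ADR xenografts were randomized into five groups when tumors reached ~100 mm3. Groups received i.v. saline, carrier or test formulations. Body weight was tracked during the efficacy study. At its end, heart, liver, spleen, lung and kidney were excised, stained with H&E and examined microscopically at 200×.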

Usually Cmax stands for the peak of the concentration-time curve. As a reminder, the Vd is a proportionality between amount in the body and measured concentration, not a real space. Take `COc1cccc2c1C(=O)c1c(O)c3c(c(O)c1C2=O)C[C@@](O)(C(=O)CO)C[C@@H]3O[C@H]1C[C@H](N)[C@H](O)[C@H](C)O1` [DOX, doxorubicin]: in the data set with MCF-7 cells [1], the internalization into cells entry is “internalized into MCF-7 cells in a time-dependent manner”. In the data set on MCF-7/ADR cells, the internalization into cells result is on record as “substantially reduced”. Also, the cell viability entry with MCF-7 cells [2] is “effectively reduced the viability of MCF-7 cells in a dose-dependent manner”. For the same compound, in data set [3], the “AUC0–∞” value stood at 36.318 ± 6.517 µg/mL/h, the CL was 2.37 ± 0.467 mL/min/kg, the highest concentration (Cmax) was 10275 ± 1219 ng/mL and the “MRT0–∞” value turned out to be 3.429 ± 0.658 h. Also, the distribution volume (Vd) in data set [3] worked out at 0.300 ± 0.073 L/kg. In addition, the “DOX content in tumor” value in data set [4] is on record as “negligible after 6 hours”. Besides, in “Maximum tolerated dose” (single i.v. dose 5 mg/kg DOX), the Weight loss is listed as 2.0% and the Animal death is 0/3. Moreover, in “Maximum tolerated dose” (single i.v. dose 10 mg/kg DOX), the Weight loss is given as 7.4% and the Animal death was 0/3. Also, the Animal death in the data set “Maximum tolerated dose” (single i.v. dose 15 mg/kg DOX, 15 mg/kg) is 2 out of 3 and 2/3. The bodyweight reduction in the data set “In vivo toxicity study” (BALB/c nude mice bearing MCF-7/ADR tumors, 5 mg DOX/kg) is on record as 30%. In the data set “In vivo toxicity study” (end of the antitumor inhibition test), the “H&E histology of main organs (heart, liver, spleen, lung, kidney)” value is recorded as “caused cardiotoxicity”.
